High-throughput results deposited in PubChem by several laboratories.
Furin inh: human furin inhibition. inhibition, % at 20 µM or 30 µM. actives 0.061% (n = 220,000). purified furin, fluorogenic substrate cleavage. P09958; in the data active means inhibition above about 25%
NPY1 pot ag: potentiates or activates human NPY-Y1 receptor. AID 1304. activation, % at 3.6 µM. actives 0.37% (n = 220,000). NPY-Y1 expressing cells, potentiator/agonist activation. P25929; in the data active means activation above about 33%, passing the limit was not always enough;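 further: cells stimulated with NPY at EC10 then isoproterenol at EC100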
Target sequence (P25929 whole entry, looked up): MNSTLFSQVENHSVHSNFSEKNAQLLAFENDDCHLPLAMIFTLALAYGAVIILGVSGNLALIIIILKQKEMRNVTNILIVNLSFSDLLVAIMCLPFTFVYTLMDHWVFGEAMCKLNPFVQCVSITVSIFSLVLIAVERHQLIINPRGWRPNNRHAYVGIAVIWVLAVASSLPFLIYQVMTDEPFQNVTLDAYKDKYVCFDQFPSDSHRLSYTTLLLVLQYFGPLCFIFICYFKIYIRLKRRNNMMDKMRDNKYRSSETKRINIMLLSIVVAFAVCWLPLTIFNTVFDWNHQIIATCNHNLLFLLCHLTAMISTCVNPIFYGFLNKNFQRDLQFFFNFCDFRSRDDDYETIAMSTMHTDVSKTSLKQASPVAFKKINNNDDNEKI
NPY Y1 blocker: antagonists of human neuropeptide Y receptor Y1. HEK293-CNG Y1 cells, membrane potential fluorescence; NPY at EC95, then isoproterenol. actives 1% (n = 200,000). inhibition, % at 3.6 µM. P25929;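 active means inhibition above the campaign mean inhibition of all tested compounds plus 3 SD, cut at about 20% in these data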
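Material: Y1- and CNG-channel-expressing HEK293 cells / Probe or stimulus: NPY 25 nM then isoproterenol 1 µM plus Ro 20-1724 25 µM / Doses: 3.6 µM single dose, DMSO 0.4% / Schedule: compound incubation 1 h at room temperature, readout 45 min post-stimulation / Signal: membrane potential fluorescence / Benchmarks: isoproterenol-only wells as full block versus NPY-plus-isoproterenol wells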
NPY-Y2 antag: antagonists of human neuropeptide Y receptor Y2; NPY-Y2 expressing cells, antagonist mode; actives 0.99% (n = 140,000); P49146; inhibition, % at 2.7 µM; in the data active means inhibition above about 17%
Target sequence (P49146 whole entry, looked up): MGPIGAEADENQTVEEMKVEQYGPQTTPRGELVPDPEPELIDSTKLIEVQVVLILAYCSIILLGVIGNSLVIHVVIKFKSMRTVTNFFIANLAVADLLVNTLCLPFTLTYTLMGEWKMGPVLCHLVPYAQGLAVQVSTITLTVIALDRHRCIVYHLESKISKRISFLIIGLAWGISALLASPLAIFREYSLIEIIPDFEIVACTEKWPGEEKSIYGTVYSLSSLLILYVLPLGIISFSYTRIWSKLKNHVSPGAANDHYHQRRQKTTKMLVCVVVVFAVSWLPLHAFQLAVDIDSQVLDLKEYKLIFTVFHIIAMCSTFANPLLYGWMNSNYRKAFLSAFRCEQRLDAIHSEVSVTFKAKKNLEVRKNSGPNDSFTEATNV
Cl transport mod: modulates chloride dependent transport by human KCC2 | B-score of Tl+ flux slope (higher = more flux/activation; lower = inhibition) at 10 µM | AID 1456 | actives 2.2% (n = 190,000) | KCC2 cells, thallium flux FluoZin-2 fluorescence;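 active means thallium flux slope and its plate-corrected score both differing from the plate sample mean at a set confidence after two filtering rounds, in either direction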;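 further: slope of fluorescence scaled to starting intensity during 10 to 20 s after thallium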
NPY-Y2 PAM-ag: potentiates or activates human NPY-Y2 receptor | P49146 | cells expressing NPY-Y2, potentiator/agonist read-out | activation, % at 3.6 µM | actives 0.45% (n = 220,000) | AID 1359; in the data active means activation above about 27%;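 further: cells stimulated with NPY near EC25 plus isoproterenol at EC100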
KCC2 secondary: KCC2 (human) modulation, secondary assay; normalised thallium flux (F/F0 slope) at 10 µM; shares compounds with Cl transport mod; AID 1713; HEK293-KCC2, thallium flux, FluoZin2 fluorescence; active compounds read high; actives 15% (n = 3,700);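 active means thallium flux slope above the same plate's solvent-only control mean plus 3 SD; inconclusive means the two replicate wells disagree; inactive means no significant difference from solvent-only control wells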
KCC2 bumet counter: bumetanide-insensitive thallium flux in KCC2 cells with ouabain, counter-screen; shares compounds with Cl transport mod; HEK293-KCC2 + bumetanide/ouabain, thallium flux FluoZin2; active compounds read high; normalized thallium flux at 10 µM; actives 49% (n = 3,700); AID 1714;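 active means thallium entry rate above the same plate's blocked-transporter control wells by more than 3 SD; inconclusive means the two repeat wells disagree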;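 further: raw slope of fluorescence over initial fluorescence between 10 and 20 s after thallium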
KCC2 secondary2: confirmation of human KCC2 transport modulators; actives 23% (n = 3,700); HEK293-KCC2, thallium flux FluoZin2 fluorescence; actives lie on both sides; F/F0 rise rate, 10–20 s post-thallium; shares compounds with Cl transport mod; normalized thallium flux at 10 µM;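 active means thallium flux slope more than 3 SD above or below the plate's solvent-only control mean, mostly below; inconclusive means the two repeat wells disagreed; inactive means no significant shift from solvent-only controls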
HEK counter1: parental HEK flux effect, counter-screen; shares compounds with Cl transport mod; HEK293 parental cells, thallium flux FluoZin2, ouabain; baseline-ratio fluorescence slope, 10–20 s after thallium; thallium flux rate (normalised fluorescence) at 10 µM; actives 46% (n = 3,700);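 active means thallium flux rate significantly above the same plate's solvent-only control wells, beyond their mean plus 3 SD; inconclusive means the two replicate wells gave conflicting results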
KCC2 retest ouab: KCC2 (human) modulation, ouabain retest; shares compounds with Cl transport mod; HEK293-KCC2, thallium flux FluoZin2 fluorescence; bidirectional: low = inhibitor, high = activator; raw Tl+ flux slope (below DMSO = inhibition, above = activation) at 10 µM; actives 48% (n = 3,700);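 active means thallium flux slope beyond 3 SD from same-plate DMSO control mean in most replicates, usually higher, sometimes lower; inconclusive means repeat tests gave conflicting results; inactive means no significant difference from controls in most replicates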;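 further: slope of initial-normalized fluorescence between seconds 10 and 20 after thallium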
HEK counter2: acts in parental HEK cells, second KCC2 counter-screen | HEK293 parental, thallium flux FluoZin-2 fluorescence slope | shares compounds with Cl transport mod | AID 1718 | actives 33% (n = 3,700) | thallium flux slope at 10 µM;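 active means thallium flux slope above the same plate's solvent-control mean plus 3 SD in both duplicate wells; inconclusive means duplicate wells that disagreed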;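 further: run without ouabain in cells lacking the KCC2 cotransporter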
Hits are given with their value; - = inactive; ? = inconclusive; . = no result shown. Hits are enriched below; roughly 3.7% of the tested compounds scored in any of these assays.

SMILES	Furin inh	NPY1 pot ag	NPY Y1 blocker	NPY-Y2 antag	Cl transport mod	NPY-Y2 PAM-ag	KCC2 secondary	KCC2 bumet counter	KCC2 secondary2	HEK counter1	KCC2 retest ouab	HEK counter2
CC(C)c1ccc(/C=C(\NC(=O)c2ccccc2)C(=O)NCCCN2CCOCC2)cc1	-	-	.	.	-	-	.	.	.	.	.	.
Oc1ccc(N=Nc2ccc3c(c2)OCO3)c2ccccc12	-	-	.	.	9.01	-	-	0.0107	-	0.0115	0.0202	-
CCN(CC)CCNc1nc(-c2ccco2)c2c(c1C#N)CC(C)(C)OC2	-	-	-	-	-	-	.	.	.	.	.	.
CCOC(=O)C1=C(c2ccccc2)NC(SCC(=O)Nc2cccc(C)c2)=C(C#N)C1c1ccco1 (stereo unspecified)	-	-	-	-	-	-	.	.	.	.	.	.
O=C(NCc1ccco1)C1CCCN1C(=O)Nc1ccccc1Cl (stereo unspecified)	-	-	-	.	-	-	.	.	.	.	.	.
COc1cc2c(cc1OC)CN(C(=S)NC(=O)c1ccccc1)CC2	-	-	-	.	22.7	-	0.026	0.0497	?	0.0311	0.0334	0.0317
CN(C)CCCN1C(=O)c2oc3ccc(Cl)cc3c(=O)c2C1c1cccnc1 (stereo unspecified)	-	-	-	-	3.7	-	-	0.015	-	0.0099	?	-
O=C(NC(=S)Nc1ccccc1)c1cncc(C#Cc2ccccc2)c1	-	-	.	.	24	-	?	0.023	-	0.01	0.039	?
N#CCCn1cc(/C=N/N=C2\NC(=O)C(CC(=O)O)S2)c(-c2ccc(F)cc2)n1 (stereo unspecified)	-	-	.	.	-	-	.	.	.	.	.	.
CC(C)Cn1c(N)c(C(=O)COC(=O)[C@@H]2CCCN2C(=O)c2cccs2)c(=O)n(C)c1=O	-	-	-	.	-	-	.	.	.	.	.	.
O=C(NCc1csc(-c2ccccc2)n1)c1cc(F)cc2c1OCOC2	-	-	.	.	-3.8	-	?	-	-	-	0.015	-
Cc1cc(Cl)ccc1NC(=O)CCC(=O)N/N=C/c1cc([N+](=O)[O-])ccc1O	-	-	-	.	-	-	.	.	.	.	.	.
Fc1ccc(-n2c(-c3ccc4ccccc4n3)n[nH]c2=S)cc1	-	-	-	.	6.6	-	?	0.022	-	0.018	0.027	0.018
NNC(=O)c1ccc(O)cc1O	-	-	-	-	-	-	.	.	.	.	.	.
Cc1ccc(SCCNC(=O)/C=C/c2cccc([N+](=O)[O-])c2)cc1	-	-	-	-	-4.5	-	-	-	-	-	0.015	-
CC1COC(=O)C(NNc2ccc(Cl)c(Cl)c2)=N1 (stereo unspecified)	-	-	-	.	-	-	.	.	.	.	.	.
O=C(OCc1nnc(-c2ccccc2)o1)C1CC(=O)N(Cc2ccco2)C1 (stereo unspecified)	-	-	-	.	-	-	.	.	.	.	.	.
CSCCC(NC(=O)COc1ccccc1)C(=O)O (stereo unspecified)	-	-	-	.	-	-	.	.	.	.	.	.
O=C(NC1CCCCC1)c1sc(=S)n2c1[nH]c(=O)c1ccccc12	-	-	-	-	8.7	-	-	0.0333	0.0407	0.0255	0.0348	0.0274
O=C(NC(=S)Nc1ccc2c(c1)OCCO2)c1cccc2ccccc12	-	-	-	-	11.4	-	?	0.0862	-	0.0345	0.0566	0.0157
O=C1NC(=O)/C(=C\c2ccc(Oc3cnccn3)cc2)S1	-	-	-	.	-	-	.	.	.	.	.	.
CC1CCN(C2CC(=O)N(c3ccc(Br)cc3Br)C2=O)CC1 (stereo unspecified)	-	-	.	.	-	-	.	.	.	.	.	.
CN(C)C(=S)NC(=O)c1cccc(Cl)c1	-	-	-	.	21	-	-	0.037	-	0.025	0.036	0.022
S=c1nccc(-c2ccc(Cl)cc2)[nH]1	-	-	.	.	19	-	0.01	0.019	0.041	0.024	0.032	0.027
O=S(=O)(c1ccc(Cl)c(NC(=S)N/N=C/c2ccc(O)cc2)c1)N1CCOCC1	-	-	-	-	-	-	.	.	.	.	.	.
SMILES	Furin inh	NPY1 pot ag	NPY Y1 blocker	NPY-Y2 antag	Cl transport mod	NPY-Y2 PAM-ag	KCC2 secondary	KCC2 bumet counter	KCC2 secondary2	HEK counter1	KCC2 retest ouab	HEK counter2
C/C(CC(=O)Nc1cccc2c1CCCC2)=N\NC=O	-	-	-	.	-	-	.	.	.	.	.	.
Cc1ccc(OCC(=O)NCC(=O)n2nc(C)cc2C)cc1	-	-	-	-	-	-	-	-	0.028	-	-	-
CCOC(=O)c1sc2nccc(OC)c2c1N=CN(C)C	-	-	-	.	-	-	.	.	.	.	.	.
C/C(=N\NC(=S)NCCc1ccccc1)c1ccc(C#N)cc1	-	-	-	-	-	-	.	.	.	.	.	.
COc1ccc(-c2nc3n(n2)C(c2ccncc2)C(C(N)=O)=C(C)N3)cc1 (stereo unspecified)	-	-	-	-	11	-	-	-	-	-	-	-
CC(C)C(NC(=O)C(NC(=O)C1OC2OC(C)(C)OC2C2OC(C)(C)OC12)C(C)C)C(=O)O (stereo unspecified)	-	-	-	.	-	-	.	.	.	.	.	.
OC(CNCc1ccccc1F)(c1ccc(F)cc1)c1ccc(F)cc1	-	-	-	.	-	-	.	.	.	.	.	.
CCCn1c(SCC(=O)N2CCCCC2)nnc1-c1ccco1	-	-	-	-	5.6	-	-	-	-	-	-	-
O=C(COC(=O)c1ccc(O)cc1)NCCCc1ccccc1	-	-	-	.	-	-	.	.	.	.	.	.
CC(=O)Oc1c(-c2ccco2)oc2ccccc2c1=O	-	-	-	.	40.1	-	0.0455	0.0709	0.0573	0.0568	0.0562	0.0556
O=C(CSc1ccccc1C(=O)NCc1ccccc1)NC1CCCCCCC1	-	-	-	-	-4	-	-	?	0.021	-	?	-
CCc1ccccc1NC(=O)c1cccc(N2C(=O)C3C4CCC(C4)C3C2=O)c1 (stereo unspecified)	-	-	-	-	-	-	.	.	.	.	.	.
